In ChEMBL document CHEMBL3758153, “Identification of novel cyclic lipopeptides from a positional scanning combinatorial library with enhanced antibacterial and antibiofilm activities” (Eur J Med Chem, 2016):
Activity calls are given as the source filed them. No cut-off for these calls is given here. Where a SMILES comes first, the peptide text is derived from it. Bridges are numbered along the chain shown (N, C = ends). [ ]: non-standard residue; d: D form. The star is where a group is joined. Dodecanoyl(12-guanidino) = N=C(N)NCCCCCCCCCCCC(=O)*; d(aThr) = C[C@@H](O)[C@@H](N)C(=O)O

Key:
Acinetobacter baumannii [1] = assay: Antibacterial activity against Acinetobacter baumannii USF-1403 at 100 ug/mL; format: functional, organism-based
In short: (§1)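 Broth microdilution per CLSI in undiluted Müller–Hinton broth. Compounds were dissolved in DMSO and diluted to a final 1% DMSO (v/v). Plates included medium-only and no-drug growth controls, plus methicillin, vancomycin, nisin, colistin and bacitracin. Triplicate runs.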

Enterococcus faecium [2] = assay: Antibacterial activity against vancomycin-resistant Enterococcus faecium USF-1449 at 100 ug/mL; format: functional, organism-based
In short: (§2)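 CLSI microbroth dilution in undiluted Müller–Hinton broth; peptides dissolved in DMSO and diluted in medium to 1% DMSO (v/v) final. Each agent tested at a fixed concentration against the ESKAPE clinical isolate. Controls: medium alone, inoculum without drug, and inoculum with methicillin, vancomycin, nisin, colistin or bacitracin. Run in triplicate.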

Acinetobacter baumannii [3] = assay: Antibacterial activity against Acinetobacter baumannii USF-1403 at 50 ug/mL; format: functional, organism-based; in short: as §1
Acinetobacter baumannii [4] = assay: Antibacterial activity against Acinetobacter baumannii USF-1403 at 25 ug/mL; format: functional, organism-based; in short: as §1
Enterococcus faecium [5] = assay: Antibacterial activity against vancomycin-resistant Enterococcus faecium USF-1449 at 50 ug/mL; format: functional, organism-based; in short: as §2
Acinetobacter baumannii [6] = assay: Antibacterial activity against Acinetobacter baumannii USF-1403 at 35 ug/mL; format: functional, organism-based; in short: as §1
Staphylococcus aureus [7] = assay: Antibacterial activity against methicillin-resistant Staphylococcus aureus CBD-635 at 35 ug/mL; format: functional, organism-based; in short: as §2
Staphylococcus aureus [8] = assay: Antibacterial activity against methicillin-resistant Staphylococcus aureus CBD-635 at 100 ug/mL; format: functional, organism-based; in short: as §2
Staphylococcus aureus [9] = assay: Antibacterial activity against methicillin-resistant Staphylococcus aureus CBD-635 at 50 ug/mL; format: functional, organism-based; in short: as §2
Pseudomonas aeruginosa [10] = assay: Antibacterial activity against Pseudomonas aeruginosa PA14 assessed as inhibition of biofilm formation at 4.8 uM after 3 days by Styo-9/propidium iodide staining based confocal laser scanning microscopy; format: functional, organism-based
[11] = Hemolytic activity in human erythrocytes at 320 uM after 1 hr; format: ADME, cell-based; conditions: erythrocyte
Staphylococcus aureus [12] = assay: Antibacterial activity against methicillin-resistant Staphylococcus aureus SAP0017 clinical isolate assessed as inhibition of biofilm formation at 4.8 uM after 3 days by Styo-9/propidium iodide staining based confocal laser scanning microscopy; format: functional, organism-based
Staphylococcus aureus [13] = assay: Antibacterial activity against methicillin-resistant Staphylococcus aureus SAP0017 clinical isolate assessed as eradication of mature biofilm formation at 4.8 uM after 24 hrs by Styo-9/propidium iodide staining based confocal laser scanning microscopy; format: functional, organism-based
Staphylococcus aureus [14] = assay: Antibacterial activity against methicillin-resistant Staphylococcus aureus CBD-635 at 25 ug/mL; format: functional, organism-based; in short: as §2
Pseudomonas aeruginosa [15] = assay: Antibacterial activity against Pseudomonas aeruginosa PA14 assessed as eradication of mature biofilm formation at 4.8 uM after 24 hrs by Styo-9/propidium iodide staining based confocal laser scanning microscopy; format: functional, organism-based
[16] = Hemolytic activity in human erythrocytes at 155 uM after 1 hr; format: ADME, cell-based; conditions: erythrocyte
Enterococcus faecium [17] = assay: Antibacterial activity against vancomycin-resistant Enterococcus faecium USF-1449 at 25 ug/mL; format: functional, organism-based; in short: as §2
BJ = assay: Cytotoxicity against human BJ cells assessed as reduction in cell viability at 150 uM after 48 to 72 hrs by Cell Titer-Glo Luminescent assay; format: cell-based
In short: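 BJ fibroblasts were seeded at 10,000 per well in EMEM with 10% FBS and incubated overnight at 37 °C, 5% CO2. Medium was then replaced with 2% FBS medium containing peptide (0.5–500 μM, final 1% DMSO). After 48 and 72 h, viability was read by CellTiter-Glo luminescence. Controls were 10 μM doxorubicin and 20% DMSO.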

Staphylococcus aureus [18] = assay: Antibacterial activity against methicillin-resistant Staphylococcus aureus CBD-635 at 10 ug/mL; format: functional, organism-based; in short: as §2
Pseudomonas aeruginosa [19] = assay: Antibacterial activity against Pseudomonas aeruginosa USF-1423 at 100 ug/mL; format: functional, organism-based; in short: as §1
Acinetobacter baumannii [20] = assay: Antibacterial activity against Acinetobacter baumannii USF-1403 at 10 ug/mL; format: functional, organism-based; in short: as §1
Enterobacter cloacae [21] = assay: Antibacterial activity against carbapenem-resistant Enterobacter cloacae USF-1454 at 100 ug/mL; format: functional, organism-based; in short: as §2
Enterobacter cloacae [22] = assay: Antibacterial activity against carbapenem-resistant Enterobacter cloacae USF-1454 at 50 ug/mL; format: functional, organism-based; in short: as §2
Enterobacter cloacae [23] = assay: Antibacterial activity against carbapenem-resistant Enterobacter cloacae USF-1454 at 25 ug/mL; format: functional, organism-based; in short: as §2
Pseudomonas aeruginosa [24] = assay: Antibacterial activity against Pseudomonas aeruginosa USF-1423 at 25 ug/mL; format: functional, organism-based; in short: as §1
Pseudomonas aeruginosa [25] = assay: Antibacterial activity against Pseudomonas aeruginosa USF-1423 at 5 ug/mL; format: functional, organism-based; in short: as §1
Enterococcus faecium [26] = assay: Antibacterial activity against vancomycin-resistant Enterococcus faecium USF-1449 at 10 ug/mL; format: functional, organism-based; in short: as §2
Pseudomonas aeruginosa [27] = assay: Antibacterial activity against Pseudomonas aeruginosa USF-1423 at 10 ug/mL; format: functional, organism-based; in short: as §1
Klebsiella pneumoniae [28] = assay: Antibacterial activity against carbapenem-resistant Klebsiella pneumoniae USF-1433 at 100 ug/mL; format: functional, organism-based; in short: as §2
Acinetobacter baumannii [29] = assay: Antibacterial activity against Acinetobacter baumannii USF-1403 at 5 ug/mL; format: functional, organism-based; in short: as §1
Pseudomonas aeruginosa [30] = assay: Antibacterial activity against Pseudomonas aeruginosa USF-1423 at 50 ug/mL; format: functional, organism-based; in short: as §1
Enterococcus faecium [31] = assay: Antibacterial activity against vancomycin-resistant Enterococcus faecium USF-1449 at 35 ug/mL; format: functional, organism-based; in short: as §2
Klebsiella pneumoniae [32] = assay: Antibacterial activity against carbapenem-resistant Klebsiella pneumoniae USF-1433 at 50 ug/mL; format: functional, organism-based; in short: as §2
Staphylococcus aureus [33] = assay: Ratio of MIC for methicillin-resistant Staphylococcus aureus CBD-635 after 8 serial passages to MIC for methicillin-resistant Staphylococcus aureus CBD-635 after 1st serial passage; format: functional
In short: (§3)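 Serial passage: exponential-phase cultures in MHB at about 10^6 CFU/mL final, started at ½ MIC of agent, incubated overnight at 37°C. An aliquot was moved each step to a 2-fold higher concentration, for 8 passages. MIC was determined at each step by broth microdilution. Vancomycin and ciprofloxacin were comparators. Three independent experiments.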

Pseudomonas aeruginosa [34] = assay: Ratio of MIC for Pseudomonas aeruginosa USF-1423 after 8 serial passages to MIC for Pseudomonas aeruginosa USF-1423 after 1st serial passage; format: functional; in short: as §3
Staphylococcus aureus [35] = assay: Antibacterial activity against methicillin-resistant Staphylococcus aureus CBD-635 at 5 ug/mL; format: functional, organism-based; in short: as §2

Row | Compound | Activity (Acinetobacter baumannii [1]) | Activity (Enterococcus faecium [2]) | Activity (Enterococcus faecium [5]) | Activity (Staphylococcus aureus [7]) | Activity (Staphylococcus aureus [8]) | Activity (Staphylococcus aureus [9]) | Activity (Staphylococcus aureus [14]) | further results
1 | CC[C@@H](C)[C@H]1NC(=O)[C@H](CC(C)C)NC(=O)[C@@H](CCCCN)NC(=O)C(NC(=O)CCCCCCCCCCCNC(=N)N)CNC(=O)[C@@H](CCCCN)NC(=O)[C@@H](CC(N)=O)NC1=O (stereo partly drawn) | Active | Active | Active |  |  |  |  | Activity (Acinetobacter baumannii [3]): Active; Activity (Acinetobacter baumannii [4]): Active; Activity (Acinetobacter baumannii [6]): Active
2 | CC[C@@H](C)[C@H]1NC(=O)[C@H](Cc2ccccc2)NC(=O)[C@@H](CC(C)C)NC(=O)C(NC(=O)CCCCCCCCCCCNC(=N)N)CNC(=O)[C@@H](CCCCN)NC(=O)[C@@H](CC(N)=O)NC1=O (stereo partly drawn) |  |  |  | Active | Active | Active |  | 
3 | CC(C)[C@@H]1NC(=O)[C@@H](C(C)C)NC(=O)C(NC(=O)CCCCCCCCCCCNC(=N)N)CNC(=O)[C@@H](C)NC(=O)[C@@H](CC(N)=O)NC(=O)[C@@H]([C@@H](C)O)NC1=O (stereo partly drawn) | Active | Active | Active |  | Active |  | Active | inhibition (Pseudomonas aeruginosa [10]): Active; Activity [11]: Non-toxic; inhibition (Staphylococcus aureus [12]): Active; inhibition (Staphylococcus aureus [13]): inactive; inhibition (Pseudomonas aeruginosa [15]): inactive
4 | CC(C)C[C@@H]1NC(=O)[C@@H](Cc2c[nH]c3ccccc23)NC(=O)C(NC(=O)CCCCCCCCCCCNC(=N)N)CNC(=O)[C@@H](CCCNC(=N)N)NC(=O)[C@@H](CC(N)=O)NC(=O)[C@@H](Cc2c[nH]c3ccccc23)NC1=O (stereo partly drawn) |  |  |  | Active | Active | Active | Active | 
5 | CC(C)[C@@H]1NC(=O)[C@@H](C(C)C)NC(=O)[C@@H](NC(=O)CCCCCCCCCCCNC(=N)N)[C@@H](C)OC(=O)[C@@H](C)NC(=O)[C@@H](CC(N)=O)NC(=O)[C@@H]([C@@H](C)O)NC1=O ({Dodecanoyl(12-guanidino)}-T[dV]V[d(aThr)][dN][dA]; ester 1-C) | Active |  | Active |  | Active | Active | Active | Activity [16]: Toxic; inhibition (Pseudomonas aeruginosa [10]): Active; Activity (Enterococcus faecium [17]): Active; inhibition (Staphylococcus aureus [12]): Active; Activity (BJ): Toxic; Activity (Staphylococcus aureus [13]): Active; Activity (Staphylococcus aureus [18]): Active; Activity (Pseudomonas aeruginosa [15]): Active
6 | C[C@@H](O)[C@H]1NC(=O)[C@@H](CC(N)=O)NC(=O)[C@@H](CCCNC(=N)N)NC(=O)[C@H](Cc2c[nH]c3ccccc23)NC(=O)[C@@H](Cc2c[nH]c3ccccc23)NC(=O)C(NC(=O)CCCCCCCCCCCNC(=N)N)CNC1=O (stereo partly drawn) |  |  |  | Active | Active | Active |  | 
7 | COLISTIN | Active | Active | Active |  | Active |  |  | Activity (Pseudomonas aeruginosa [19]): Active; Activity (Acinetobacter baumannii [20]): Active; Activity (Enterococcus faecium [17]): Active; Activity (Enterobacter cloacae [21]): Active; Activity (Enterobacter cloacae [22]): Active; Activity (Acinetobacter baumannii [3]): Active; Activity (Enterobacter cloacae [23]): Active; Activity (Pseudomonas aeruginosa [24]): Active; Activity (Pseudomonas aeruginosa [25]): Active; Activity (Acinetobacter baumannii [4]): Active; Activity (Enterococcus faecium [26]): Active; Activity (Pseudomonas aeruginosa [27]): Active; Activity (Klebsiella pneumoniae [28]): Active; Activity (Acinetobacter baumannii [29]): Active; Activity (Pseudomonas aeruginosa [30]): Active
8 | CC(C)C[C@@H]1NC(=O)[C@@H](CC(C)C)NC(=O)C(NC(=O)CCCCCCCCCCCNC(=N)N)CNC(=O)[C@@H](CCCCN)NC(=O)[C@@H](CC(N)=O)NC(=O)[C@@H](Cc2ccccc2)NC1=O (stereo partly drawn) |  |  |  | Active | Active | Active |  | 
9 | CC(C)C[C@@H]1NC(=O)[C@@H](CC(C)C)NC(=O)C(NC(=O)CCCCCCCCCCCNC(=N)N)CNC(=O)[C@@H](CCCNC(=N)N)NC(=O)[C@@H](CC(N)=O)NC(=O)[C@@H](CCCCN)NC1=O (stereo partly drawn) | Active | Active | Active | Active | Active | Active |  | Activity (Enterococcus faecium [31]): Active; Activity (Acinetobacter baumannii [3]): Active; Activity (Klebsiella pneumoniae [32]): Active; Activity (Acinetobacter baumannii [4]): Active; Activity (Acinetobacter baumannii [6]): Active; Activity (Klebsiella pneumoniae [28]): Active
10 | CC[C@@H](C)[C@H]1NC(=O)[C@H](Cc2ccccc2)NC(=O)[C@@H](CC(C)C)NC(=O)C(NC(=O)CCCCCCCCCCCNC(=N)N)CNC(=O)[C@@H](CCCNC(=N)N)NC(=O)[C@@H](CC(N)=O)NC1=O (stereo partly drawn) |  |  |  | Active | Active | Active |  | 
11 | CC(C)C[C@@H]1NC(=O)[C@@H](CC(C)C)NC(=O)C(NC(=O)CCCCCCCCCCCNC(=N)N)CNC(=O)[C@@H](CCCNC(=N)N)NC(=O)[C@@H](CC(N)=O)NC(=O)[C@@H](Cc2ccccc2)NC1=O (stereo partly drawn) |  |  |  |  | Active | Active |  | 
12 | O=C(O)c1cn(C2CC2)c2cc(N3CCNCC3)c(F)cc2c1=O [CIPROFLOXACIN] |  |  |  |  |  |  |  | Ratio (Staphylococcus aureus [33]): 64; Ratio (Pseudomonas aeruginosa [34]): 64
13 | CN[C@@H](CC(C)C)C(=O)N[C@H]1C(=O)N[C@@H](CC(N)=O)C(=O)N[C@H]2C(=O)N[C@H]3C(=O)N[C@H](C(=O)N[C@@H](C(=O)O)c4cc(O)cc(O)c4-c4cc3ccc4O)[C@H](O)c3ccc(c(Cl)c3)Oc3cc2cc(c3O[C@H]2O[C@@H](CO)[C@H](O)[C@@H](O)[C@@H]2O[C@@H]2C[C@@](C)(N)[C@@H](O)[C@@H](C)O2)Oc2ccc(cc2Cl)[C@H]1O | Active |  |  |  | Active | Active | Active | Activity (Staphylococcus aureus [35]): Active; Activity (Staphylococcus aureus [18]): Active; Ratio (Staphylococcus aureus [33]): 64; Ratio (Pseudomonas aeruginosa [34]): 64
